Published values of several laboratories.
Lines come from different studies, so protocols differ.
Target: Serine/threonine-protein kinase MARK1 (MARK1, Homo sapiens, UniProt Q9P0L2)

FC(F)(F)Oc1cccc(-c2cnc3ccc(-c4ccncc4)nn23)c1
remaining binding (cell-free assay, competition with immobilised ligand; 5 µM): 79%

CN(CCCC(F)(F)F)c1nccc(-c2cnn3ncccc23)n1
remaining binding (binding; 1 µM): 100%

Cc1nc(Cc2cccc(C(F)(F)F)c2)sc1-c1ccc(C(N)=O)nc1
remaining binding (cell-free assay, competition with immobilised ligand; 1 µM): 90%

Cc1cnc(Nc2ccc(C(=O)N3CCC(N4CCCC4)CC3)cc2)nc1-c1cc2ccccc2s1
remaining binding (binding, competition with immobilised ligand; 1 µM): 22%

Cn1nc(C(=O)NCc2ccc(C(=O)O)cc2)cc1-c1ccc2[nH]ccc2c1
remaining binding (cell-free assay, competition with immobilised ligand; 0.1 µM): 100%

N[C@H]1CCN(c2nccc(-c3cnn4ncccc34)n2)C1
remaining binding (binding; 1 µM): 100%

CN(C)C(=O)Cn1cc(-c2nc([C@@](C)(c3ccc(-c4cnc(N)nc4)cc3)C3CC3)no2)cn1
remaining binding (cell-free assay, competition with immobilised ligand; 1 µM): 92%

O=C(NCCCN1CCOCC1)c1ccc(Nc2ncc(Cl)c(-c3ccc(Cl)s3)n2)cc1
remaining binding (binding, competition with immobilised ligand; 1 µM): 25%

O=c1nc(-c2ccccn2)sc2ccccc12
remaining binding (binding, competition with immobilised ligand; 1 µM): 100%

c1cncc(-c2cccc(Nc3nccc(NC4CCCCC4)n3)c2)c1
remaining binding (binding, competition with immobilised ligand; 10 µM): 90%

O=C(NCCCN1CCOCC1)c1ccc(Nc2nccc(-c3cc4ccccc4s3)n2)cc1
remaining binding (binding, competition with immobilised ligand; 1 µM): 66%

CNCc1ccccc1-c1csc([C@H](C)Nc2nc(C)nc3cc(OC)c(OC)cc23)c1
remaining binding (cell-free assay, competition with immobilised ligand; 1 µM): 100%

CN(C)c1nccc(-c2cnc3ncccn23)n1
remaining binding (binding; 1 µM): 80%

CNC(=O)Nc1ccc2c(c1)CC[C@@]21OC(=O)N(CC(=O)N(Cc2ccc(F)cc2)[C@@H](C)C(F)(F)F)C1=O
remaining binding (cell-free assay, competition with immobilised ligand; 1 µM): 89%

C[C@@H]1CCN(c2nccc(-c3cnn4ncccc34)n2)C1
remaining binding (binding; 1 µM): 100%

COc1cnc(Nc2cccc(S(N)(=O)=O)c2)nc1N1CCN(c2ccccc2)CC1
remaining binding (binding, competition with immobilised ligand; 1 µM): 100%

COc1ccnn2ncc(-c3ccnc(N(C)C)n3)c12
remaining binding (binding; 1 µM): 97%

O=C(Nc1c[nH]nc1C(=O)NC1CCNCC1)c1cc(F)cc(F)c1
remaining binding (binding, competition with immobilised ligand; 1 µM): 100%

CC1CCCN1c1nccc(-c2cnn3ncccc23)n1 (stereo not shown)
remaining binding (binding; 1 µM): 100%

COc1ncc2cc3ccccc3nc2c1C#N
remaining binding (cell-free assay, competition with immobilised ligand; 5 µM): 65%

CN(c1nccc(-c2cnn3ncccc23)n1)C1CC1
remaining binding (binding; 1 µM): 83%

CCS(=O)(=O)c1cc2cc(C[C@](O)(CC(C)(C)c3ccc(F)cc3C(N)=O)C(F)(F)F)[nH]c2cn1
remaining binding (cell-free assay, competition with immobilised ligand; 1 µM): 100%
